The record followed here is ChEMBL document CHEMBL3400013, “Synthesis and biological activity evaluation of hydrazone derivatives based on a Tröger's base skeleton” (Bioorg Med Chem, 2015).

Active and inactive are the calls of the source. No cut-off for these calls is given here.

The test system of data set [1] is CCRF-CEM. In words: Cytostatic activity against human CCRF-CEM cells after 72 hrs by MTT assay. Type of data set: functional, cell-based. The essentials:
(§1)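 Cells were seeded at 25,000–30,000 per well and pre-incubated for 24 h at 37°C in 5% CO2. Four-fold compound dilutions were added in duplicate and incubated for 72 h. MTT was added for 1–4 h, and formazan was dissolved in 10% aq SDS (pH 5.5) overnight at 37°C. OD was read at 540 nm. IC50 came from dose-response curves, mean ± SD of eight independent experiments.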

Data set [2] has as its system MRC5. In words: Cytostatic activity against human MRC5 cells after 72 hrs by MTT assay. Type of data set: ADME, cell-based. To be noted: MRC5, 72 h. An outline of the steps:
as §1
Background: Tetrazolium assays rely on reduction of a dye to a coloured formazan, in cell work by metabolically active cells.

Data set [3] can be described thus: Metal chelating activity of the compound assessed as formation of Ni2+ complex by UV-vis spectrometry. Type of data set: physicochemical.
Data set [4] deals with MRC5. In words: Selectivity index, ratio of IC50 for human MRC5 cells to IC50 for human K562-TAX cells. Type of data set: functional.
Data set [5] concerns CCRF-CEM. In words: Cell cycle arrest in human CCRF-CEM cells assessed as accumulation at G0/G1 phase at IC50 after 24 hrs by propidium iodide staining-based flow cytometry. Type of data set: functional. The essentials:
(§2)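 Cells were then fixed in 70% ethanol, washed in hypotonic citrate buffer, treated with RNase (50 µg/mL) and stained with propidium iodide. Flow cytometry used a 488 nm laser. Apoptosis was scored as the percentage of particles with propidium content below G0/G1.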
(In general: A flow cytometer gives signals particle by particle.)

The test system of the next data set is CEM-DNR. As to the kind of experiment: Selectivity index, ratio of IC50 for human MRC5 cells to IC50 for human CEM-DNR cells. Type of data set: functional.
The subject of data set [6] is BJ. As to the kind of experiment: Selectivity index, ratio of IC50 for human BJ cells to IC50 for human K562 cells. Type of data set: functional.
Data set [7] relates to Nucleic Acid. As to the kind of experiment: Binding affinity to DNA (unknown origin) assessed as DNA intercalation by UV-visible spectrophotometry in presence of Ni2+. Type of data set: nucleic-acid assay.
Data set [8] concerns CCRF-CEM. In words: Induction of apoptosis in human CCRF-CEM cells assessed as inhibition of DNA synthesis at IC50 after 24 hrs by propidium iodide/BrdU staining by flow cytometry. The arrangement: scale not given: the % may be the effect or the level left. Type of data set: functional.
The test system of data set [9] is Nucleic Acid. In words: Binding affinity to DNA (unknown origin) assessed as DNA intercalation by UV-visible spectrophotometry. Type of data set: nucleic-acid assay.
Data set [10] relates to BJ. As to the kind of experiment: Cytostatic activity against human BJ cells after 72 hrs by MTT assay. Type of data set: ADME, cell-based. The essentials:
as §1

Data set [11] deals with CCRF-CEM. In words: Cell cycle arrest in human CCRF-CEM cells assessed as accumulation at S phase at 5 times IC50 after 24 hrs by propidium iodide staining-based flow cytometry. Type of data set: functional. The essentials:
as §2

In another data set the test system is Pichia kudriavzevii. As to the kind of experiment: Antifungal activity against Candida crusei up to 200 uM after 24 to 48 hrs by broth microdilution method. Type of data set: functional, organism-based.
Data set [12] deals with BJ. As to the kind of experiment: Selectivity index, ratio of IC50 for human BJ cells to IC50 for human CEM-DNR cells. Type of data set: functional.
Data set [13] can be described thus: Metal chelating activity of the compound assessed as formation of Ca2+ complex by UV-vis spectrometry. Type of data set: physicochemical.
The nature of data set [14]: Cytostatic activity against human K562-TAX cells after 72 hrs by MTT assay. Type of data set: functional, cell-based. An outline of the steps: as §1
Another data set deals with Candida albicans. As to the kind of experiment: Antifungal activity against Candida albicans up to 200 uM after 24 to 48 hrs by broth microdilution method. Type of data set: functional, organism-based. In general terms: Broth dilution looks for growth in wells or tubes with falling amounts of substance.
Data set [15] has as its system CCRF-CEM. In words: Induction of apoptosis in human CCRF-CEM cells assessed as inhibition of RNA synthesis at IC50 after 24 hrs by propidium iodide/BrU staining by flow cytometry. Type of data set: functional. The arrangement: scale not given: the % may be the effect or the level left.
The next data set has as its system A549. In words: Cytostatic activity against human A549 cells after 72 hrs by MTT assay. Type of data set: functional, cell-based. The note with it: A549, 72 h. The essentials: as §1
Another data set concerns Candida tropicalis. In words: Antifungal activity against Candida tropicalis up to 200 uM after 24 to 48 hrs by broth microdilution method. Type of data set: functional, organism-based.
In data set [16] the test system is Nucleic Acid. As to the kind of experiment: Binding affinity to DNA (unknown origin) assessed as DNA intercalation by UV-visible spectrophotometry in presence of Zn2+. Type of data set: nucleic-acid assay.

As a reminder, the IC50 is the concentration needed to halve the response being measured. As for `COC(=O)c1ccc(O)c(/C=N/NC(=O)c2ccc3c4c(ccc3c2)N2Cc3c(ccc5cc(C(=O)N/N=C/c6cc(C(=O)OC)ccc6O)ccc35)N(C4)C2)c1`, the IC50 with CCRF-CEM [1] came out at 5620 nM; with MRC5 [2] it was 95400 nM; in the data set on BJ [10] it was 87400 nM; in [14], 21200 nM; in the data set with A549, 11900 nM. Moreover, the Activity entry in data set [3] is reported as “Active”; with CCRF-CEM [5], 48.63%; with CCRF-CEM [8] it was 46.43%; in the data set with CCRF-CEM [11], 55.48%; in data set [13], “Not Active”; in the data set on CCRF-CEM [15], 28.66%. Further, the “Ratio IC50” value in the data set on MRC5 [4] is recorded as 4.3; in the data set on CEM-DNR it was 3.2; in the data set with BJ [6], 9.4; in the data set with BJ [12], 3.2. Also, the result with Nucleic Acid [7] and in the data set on Nucleic Acid [16] was Active. The result in the data set with Nucleic Acid [9], with Pichia kudriavzevii, in the data set on Candida albicans and with Candida tropicalis was inactive.

For `O=C(N/N=C/c1ccccc1O)c1ccc2c3c(ccc2c1)N1Cc2c(ccc4cc(C(=O)N/N=C/c5ccccc5O)ccc24)N(C3)C1`, the concentration for half-maximal inhibition (IC50) with CCRF-CEM [1] was determined as 360 nM; in the data set with MRC5 [2], 390 nM; in the data set with BJ [10], 270 nM; in [14], 830 nM; in the data set with A549, 980 nM. For the same compound, the Activity entry is reported as “Active” in [3]; 30.6% in the data set with CCRF-CEM [5]; 50.71% in the data set with CCRF-CEM [8]; 37.75% in the data set on CCRF-CEM [11]; “Not Active” in data set [13]; 59.79% with CCRF-CEM [15]. Further, the “Ratio IC50” value is 0.4 with MRC5 [4], 0.1 in the data set on CEM-DNR, 0.6 in the data set with BJ [6] and 0.1 with BJ [12]. Also, the outcome with Nucleic Acid [7] and in the data set on Nucleic Acid [16] was Active. The outcome in the data set on Nucleic Acid [9], with Pichia kudriavzevii, with Candida albicans and in the data set with Candida tropicalis was inactive.

In the case of `Cc1ccc(O)c(/C=N/NC(=O)c2ccc3c4c(ccc3c2)N2Cc3c(ccc5cc(C(=O)N/N=C/c6cc(C)ccc6O)ccc35)N(C4)C2)c1`, the IC50 in the data set with CCRF-CEM [1] was found to be 580 nM; in the data set with MRC5 [2], 270 nM; in the data set on BJ [10] it was 690 nM; in data set [14], 1140 nM; in the data set on A549, 540 nM. The Activity result is reported as “Active” in data set [3]; 40.52% in the data set on CCRF-CEM [5]; 38.67% in the data set on CCRF-CEM [8]; 46.78% in the data set with CCRF-CEM [11]; “Not Active” in [13]; 33.57% with CCRF-CEM [15]. Further, the “Ratio IC50” value was found to be 0.4 in the data set with MRC5 [4], 0.1 in the data set on CEM-DNR, 0.5 in the data set on BJ [6] and 0.1 in the data set on BJ [12]. Besides, the result in the data set on Nucleic Acid [7] and in the data set with Nucleic Acid [16] was Active. For the same compound, the outcome in the data set with Nucleic Acid [9], with Pichia kudriavzevii, with Candida albicans and in the data set with Candida tropicalis was inactive.

On to `O=C(NN=C(c1ccccn1)c1ccccn1)c1ccc2c3c(ccc2c1)N1Cc2c(ccc4cc(C(=O)NN=C(c5ccccn5)c5ccccn5)ccc24)N(C3)C1`, for which the IC50 was 910 nM with CCRF-CEM [1]; 1030 nM in the data set on MRC5 [2]; 2090 nM with BJ [10]; 560 nM in data set [14]; 2030 nM with A549. For the same compound, the Activity entry in [3] is “Active”; in the data set on CCRF-CEM [5], 28.27%; in the data set on CCRF-CEM [8], 57.31%; in the data set with CCRF-CEM [11] it was 68.14%; in [13] it was “Not Active”; in the data set with CCRF-CEM [15], 60.37%. In addition, the “Ratio IC50” value worked out at 2.8 in the data set with MRC5 [4], 0.7 in the data set with CEM-DNR, 2.4 in the data set on BJ [6] and 0.7 in the data set on BJ [12]. Also, the outcome in the data set on Nucleic Acid [7] and with Nucleic Acid [16] was Active. Moreover, the outcome with Nucleic Acid [9], in the data set on Pichia kudriavzevii, in the data set on Candida albicans and in the data set on Candida tropicalis was inactive.

As to `O=C(N/N=C/c1cc(O)ccc1O)c1ccc2c3c(ccc2c1)N1Cc2c(ccc4cc(C(=O)N/N=C/c5cc(O)ccc5O)ccc24)N(C3)C1`, the concentration for half-maximal inhibition (IC50) came out at 60 nM with CCRF-CEM [1]; 550 nM in the data set on MRC5 [2]; 6550 nM in the data set on BJ [10]; 260 nM in data set [14]; 170 nM in the data set with A549. For the same compound, the Activity result in [3] is “Active”; in the data set with CCRF-CEM [5], 37.38%; in the data set with CCRF-CEM [8], 50.15%; in the data set with CCRF-CEM [11], 58.22%; in data set [13] it was “Not Active”; in the data set on CCRF-CEM [15] it was 48.47%. In addition, the “Ratio IC50” value is 13.8 in the data set with MRC5 [4], 1.4 in the data set on CEM-DNR, 8 in the data set on BJ [6] and 1.4 with BJ [12]. For the same compound, the outcome with Nucleic Acid [7] and in the data set on Nucleic Acid [16] was Active. Moreover, the result with Nucleic Acid [9], in the data set on Pichia kudriavzevii, with Candida albicans and with Candida tropicalis was inactive.

Regarding `COc1ccc(O)c(/C=N/NC(=O)c2ccc3c4c(ccc3c2)N2Cc3c(ccc5cc(C(=O)N/N=C/c6cc(OC)ccc6O)ccc35)N(C4)C2)c1`, the 50% inhibitory concentration (IC50) with CCRF-CEM [1] came out at 180 nM; in the data set with MRC5 [2], 110 nM; with BJ [10], 57200 nM; in data set [14], 210 nM; with A549, 230 nM. The Activity entry in data set [3] is “Active”; with CCRF-CEM [5], 30%; in the data set with CCRF-CEM [8], 50.98%; in the data set with CCRF-CEM [11] it was 48.55%; in [13], “Not Active”; with CCRF-CEM [15] it was 63.95%. Moreover, the “Ratio IC50” value with MRC5 [4] is 137.7; with CEM-DNR, 13.3; in the data set on BJ [6], 357.2; in the data set with BJ [12], 13.3. The outcome in the data set with Nucleic Acid [7] and with Nucleic Acid [16] was Active. The outcome with Nucleic Acid [9], in the data set on Pichia kudriavzevii, in the data set on Candida albicans and in the data set with Candida tropicalis was inactive.
